Drawing on ChEMBL document CHEMBL1148342, “Synthesis, X-ray crystal structures, stabilities, and in vitro cytotoxic activities of new heteroarylacrylonitriles” (J Med Chem, 2004), this text covers IC50 and Activity for 8 compounds.

The test system of assay [1] is 5637. Kind of assay: Growth inhibition against human 5637 cell lines. The assay is classed as functional, cell-based. The procedure, abridged: (§1)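 Cells were grown in RPMI-1640 with 2 g/L NaHCO3 and 10% FCS at 37 °C in 5% CO2, seeded at 1000 cells/well, and dosed 24 h later at five geometric dilutions for 96 h of continuous exposure. Cells were then glutaraldehyde-fixed and stained with crystal violet, with OD read at 570 nm. IC50 was taken from the dose–response data.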

The subject of assay [2] is 5637. Kind of assay: Cytotoxic activity against human 5637 cell line at 20 uM expressed as percent growth value. It counts as functional. The procedure, abridged: (§2)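 Cells in RPMI-1640 with 10% FCS were seeded (1000 cells/well; KYSE-510 500, LCLC-103H 250), then exposed 24 h later for 96 h. Read-out was crystal violet staining of glutaraldehyde-fixed cells at OD 570 nm. Growth (%) = (OD treated − OD at drug addition)/(OD control − OD at drug addition) × 100.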

Assay [3] deals with SISO. Kind of assay: Cytotoxic activity against human SISO cell line at 20 uM. The assay is classed as functional. In outline:
as §2

For the next assay, the system named is DAN-G. Kind of assay: Growth inhibition against human DAN-G cell lines. It counts as functional, cell-based. The procedure, abridged:
as §1

Assay [4] concerns LCLC-103H cell line. The assay can be described thus: Growth inhibition against human LCLC-103H cell lines. The assay is classed as functional, cell-based. In outline:
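LCLC-103H cells were grown in RPMI-1640 with 2 g/L NaHCO3 and 10% FCS (5% CO2, 37 °C) and plated at 250 cells/well. After 24 h, five geometric dilutions were applied continuously for 96 h. Fixation was with glutaraldehyde, followed by crystal violet staining and OD at 570 nm. IC50 came from the dose–response curves.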

Assay [5] deals with LCLC-103H cell line. The assay can be described thus: Cytotoxic activity against human LCLC-103H cell line at 20 uM expressed as percent growth value. The assay is classed as functional. In outline:
as §2

The test system of a further assay is RT-4. Kind of assay: Growth inhibition against human RT-4 cell lines. The assay is classed as functional, cell-based. In outline: as §1
Assay [6] has as its system SISO. Kind of assay: Growth inhibition against human SISO cell lines. The assay is classed as functional, cell-based. In outline:
as §1

A further assay deals with TERT-RPE1. The assay can be described thus: Compound was tested for growth inhibition against human h-TERTRPE1 cell lines. The assay is classed as functional, cell-based. In outline: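 The noncancerous hTERT-immortalized epithelial line h-TERT-RPE1 was grown in DMEM/F-12 with 2 g/L NaHCO3 and 10% FCS (37 °C, 5% CO2) and seeded at 1000 cells/well. Substance was added 24 h later at five geometric dilutions for 96 h continuously. The read-out was crystal violet staining after glutaraldehyde fixation, OD 570 nm, with IC50 from dose–response.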

For another assay, the system named is YAPC. Kind of assay: Compound was tested for growth inhibition against human YAPC cell lines. The assay is classed as functional, cell-based. The procedure, abridged: as §1
For the next assay, the system named is RT-112. The assay can be described thus: Growth inhibition against human RT-112 cell lines. The assay is classed as functional, cell-based. The procedure, abridged:
as §1

The next assay has as its system KYSE-70 cell line. The assay can be described thus: Growth inhibition against human KYSE-70 cell lines. It counts as functional, cell-based. In outline: as §1
Another assay deals with KYSE-520 cell line. Kind of assay: Growth inhibition against human KYSE-520 cell lines. The assay is classed as functional, cell-based. In outline: as §1
The test system of a further assay is KYSE-510 (human). Kind of assay: Growth inhibition against human KYSE-510 cell lines.
A further assay concerns KYSE-510. The assay can be described thus: Cytotoxic activity against human KYSE-510 cell line at 20 uM expressed as percent growth value. The assay is classed as functional. In outline: as §2
The next assay concerns MCF7. The assay can be described thus: Growth inhibition against human MCF-7 cell lines. The assay is classed as functional, cell-based. In outline: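 MCF-7 was cultured in RPMI-1640 with 2 g/L NaHCO3, 10% FCS, 1 mM pyruvate, MEM salts and amino acids. Plating was 1000 cells/well, then after 24 h, 96 h of continuous exposure at five geometric dilutions. Crystal violet staining of glutaraldehyde-fixed cells was read at 570 nm, and IC50 was derived from the dose–response data.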

A value given as a limit tells only on which side of the number the result lay.

Consider `Cc1ccc(/C=C(\C#N)c2nc3ccccc3[nH]2)s1`, for which the IC50 (as a rule, the concentration that inhibits the measured activity by half) in the assay with 5637 [1] (Homo sapiens) was 20000 nM; in the assay with DAN-G (Homo sapiens, DAN-G), over 20000 nM; with LCLC-103H cell line [4] (Homo sapiens, LCLC-103H) it was 2110 nM; with RT-4 (Homo sapiens, RT-4), over 20000 nM; with SISO [6] (Homo sapiens, SISO), over 20000 nM. Also, the Activity in the assay on 5637 [2] is recorded as 47.8; with SISO [3], 64.5; with LCLC-103H cell line [5], 5.9.
Consider `N#C/C(=C\c1ccc([N+](=O)[O-])s1)c1n[nH]c(Cc2ccccc2)n1`, for which the IC50 in the assay on 5637 [1] (Homo sapiens) came to 320 nM; in the assay on TERT-RPE1 (Homo sapiens, RPE-1), 510 nM; with YAPC (Homo sapiens, YAPC) it was 360 nM; in the assay with RT-112 (Homo sapiens, RT-112), 650 nM; in the assay with KYSE-70 cell line (Homo sapiens, KYSE-70) it was 420 nM; in the assay with KYSE-520 cell line (Homo sapiens, KYSE-520), 290 nM. Moreover, the IC50 in the assay with KYSE-510 (human) (Homo sapiens, KYSE-510) came to 530 nM; with DAN-G (Homo sapiens, DAN-G), 500 nM; with LCLC-103H cell line [4] (Homo sapiens, LCLC-103H), 310 nM; in the assay on RT-4 (Homo sapiens, RT-4) it was 590 nM; in the assay with SISO [6] (Homo sapiens, SISO), 780 nM; with MCF7 (Homo sapiens, MCF7) it was 420 nM. The Activity in the assay with SISO [3] is on record as -8.7; with LCLC-103H cell line [5], -8.4; in the assay with KYSE-510, -21.3.
Consider `N#C/C(=C\c1ccc(Cl)s1)c1nc2ccccc2[nH]1`, for which the IC50 is 22400 nM with 5637 [1] (Homo sapiens); over 20000 nM with DAN-G (Homo sapiens, DAN-G); 1970 nM in the assay on LCLC-103H cell line [4] (Homo sapiens, LCLC-103H); over 20000 nM in the assay on RT-4 (Homo sapiens, RT-4); over 20000 nM in the assay with SISO [6] (Homo sapiens, SISO). For the same compound, the values for the Activity in the assay on 5637 [2], in the assay with SISO [3] and in the assay with LCLC-103H cell line [5] were 44.6, 102.2 and 13.4, respectively.
Regarding `N#C/C(=C\c1csc([N+](=O)[O-])c1)c1nc2ccccc2[nH]1`, the concentration for half-maximal inhibition (IC50) in the assay with 5637 [1] (Homo sapiens) is over 20000 nM; in the assay with TERT-RPE1 (Homo sapiens, RPE-1) it was over 5000 nM; in the assay on DAN-G (Homo sapiens, DAN-G) it was over 20000 nM; in the assay on LCLC-103H cell line [4] (Homo sapiens, LCLC-103H) it was 1420 nM; in the assay on RT-4 (Homo sapiens, RT-4) it was over 20000 nM; with SISO [6] (Homo sapiens, SISO), over 20000 nM. The Activity was found to be 80 with 5637 [2], 82.3 in the assay with SISO [3] and 8.6 with LCLC-103H cell line [5].
For `Cc1n[nH]c(/C(C#N)=C/c2ccc([N+](=O)[O-])s2)n1`, the IC50 in the assay with 5637 [1] (Homo sapiens) stood at 220 nM; in the assay on TERT-RPE1 (Homo sapiens, RPE-1) it was 690 nM; with YAPC (Homo sapiens, YAPC), 410 nM; in the assay with RT-112 (Homo sapiens, RT-112) it was 670 nM; in the assay on KYSE-70 cell line (Homo sapiens, KYSE-70) it was 440 nM; in the assay with KYSE-520 cell line (Homo sapiens, KYSE-520) it was 600 nM. Also, the IC50 with KYSE-510 (human) (Homo sapiens, KYSE-510) amounted to 560 nM; with DAN-G (Homo sapiens, DAN-G) it was 570 nM; in the assay with LCLC-103H cell line [4] (Homo sapiens, LCLC-103H) it was 330 nM; in the assay with RT-4 (Homo sapiens, RT-4) it was 900 nM; in the assay on SISO [6] (Homo sapiens, SISO) it was 510 nM; in the assay on MCF7 (Homo sapiens, MCF7) it was 380 nM. Further, the Activity with SISO [3] is -8.8; with LCLC-103H cell line [5] it was -8.4; in the assay with KYSE-510, -21.3.
For `N#C/C(=C\c1ccc([N+](=O)[O-])s1)c1nc2ccccc2[nH]1`, the half-maximal inhibitory concentration (IC50) turned out to be 150 nM with 5637 [1] (Homo sapiens); 390 nM in the assay with TERT-RPE1 (Homo sapiens, RPE-1); 160 nM in the assay with YAPC (Homo sapiens, YAPC); 360 nM with RT-112 (Homo sapiens, RT-112); 160 nM in the assay on KYSE-70 cell line (Homo sapiens, KYSE-70); 110 nM with KYSE-520 cell line (Homo sapiens, KYSE-520). Moreover, the IC50 in the assay on KYSE-510 (human) (Homo sapiens, KYSE-510) stood at 330 nM; in the assay with DAN-G (Homo sapiens, DAN-G), 320 nM; with LCLC-103H cell line [4] (Homo sapiens, LCLC-103H), 170 nM; in the assay with RT-4 (Homo sapiens, RT-4) it was 270 nM; in the assay on SISO [6] (Homo sapiens, SISO) it was 310 nM; with MCF7 (Homo sapiens, MCF7), 160 nM. Besides, the Activity is recorded as 18 in the assay on SISO [3], -6.5 in the assay with LCLC-103H cell line [5] and 20.5 in the assay with KYSE-510.
Turning to `COc1cc([C@@H]2c3cc4c(cc3[C@@H](O[C@@H]3O[C@@H]5CO[C@@H](C)O[C@H]5[C@H](O)[C@H]3O)[C@H]3COC(=O)[C@H]23)OCO4)cc(OC)c1O` [ETOPOSIDE], the IC50 with 5637 [1] (Homo sapiens) turned out to be 530 nM; in the assay with TERT-RPE1 (Homo sapiens, RPE-1) it was 90 nM; in the assay on YAPC (Homo sapiens, YAPC), 1320 nM; with RT-112 (Homo sapiens, RT-112), 220 nM; in the assay with KYSE-70 cell line (Homo sapiens, KYSE-70) it was 790 nM; in the assay on KYSE-520 cell line (Homo sapiens, KYSE-520), 410 nM. Besides, the IC50 was determined as 700 nM in the assay on KYSE-510 (human) (Homo sapiens, KYSE-510); 380 nM in the assay on DAN-G (Homo sapiens, DAN-G); 1330 nM in the assay with RT-4 (Homo sapiens, RT-4); 150 nM in the assay with SISO [6] (Homo sapiens, SISO); 540 nM in the assay with MCF7 (Homo sapiens, MCF7).
On to CISPLATIN, for which the IC50 came to 310 nM with 5637 [1]; 3040 nM in the assay with TERT-RPE1 (tert-rpe1); 6030 nM in the assay with YAPC (yapc); 2140 nM in the assay on RT-112 (rt-112); 1490 nM in the assay with KYSE-70 cell line (kyse-70); 5070 nM in the assay on KYSE-520 cell line (kyse-520). Further, the IC50 with KYSE-510 (human) (kyse-510) is 880 nM; with DAN-G (dan-g), 1390 nM; in the assay on LCLC-103H cell line [4] (lclc-103h), 1630 nM; in the assay with RT-4 (rt-4), 3700 nM; with SISO [6] (siso), 200 nM; in the assay on MCF7 (mcf7), 740 nM.
